Results: ChEMBL document CHEMBL3826876, “Toward the Development of Specific G-Quadruplex Binders: Synthesis, Biophysical, and Biological Studies of New Hydrazone Derivatives” (J Med Chem, 2016)
Calls of active or inactive are those of the source. No cut-off for these calls is given here.

Columns and labels:
[1] = Binding affinity to human 5'-FAM/3'-TAMRA labeled telomere 21 parallel G-quadruplex DNA (unknown origin) assessed as change in melting temperature at 4:1 ligand:DNA ratio in presence of 100 mM KCl buffer by FRET assay
Method in brief: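 FRET melting of FAM/TAMRA-labelled G4 oligos (400 nM, annealed 85 °C 10 min) with ligand at 4 equiv, same buffers as CD (20 mM KCl for c-kit2 and c-myc; 100 mM KCl for telomeric parallel form, annealed at high concentration). Excitation 450-495 nm, emission 515-545 nm, read every 0.5 °C over 30-100 °C; ΔTm by curve fit; duplicate runs averaged.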

[2] = Effect on synthetic self-complementary DNA 12-mer duplex topology at 4 mol equiv in presence of K+ ions by circular dichroism spectroscopic analysis
Method in brief: (§1)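 CD spectra at 20 °C, 230-360 nm, 3 scans averaged, baseline subtracted; 10 µM G4 or 15 µM duplex in potassium- or lithium-phosphate pH 7.0 buffers with 100 mM KCl (c-kit2, c-myc: 5 mM potassium phosphate, 20 mM KCl); ligand 4 molar equiv added to folded DNA from 6 mM DMSO stock.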

[3] = Binding affinity to synthetic telomere 23 parallel G-quadruplex DNA assessed as change in melting temperature at 4 mol equiv in presence of 100 mM KCl buffer by circular dichroism spectroscopic analysis
Method in brief: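 CD melting, 20-100 °C at 1 °C/min, signal at 264 (parallel), 290 (antiparallel) or 280 nm (duplex). G4 DNA 10 µM or duplex 15 µM, folded by heating at 90 °C 5 min and slow cooling, in 10 mM potassium phosphate (c-kit1, Tel23, Tel26) or lithium phosphate (Tel23-p, ds12) pH 7.0 with 100 mM KCl. Ligand 4 equiv; Tm by curve fit, ΔTm vs DNA alone; duplicate average.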

[4] = Cytotoxicity against human HCT116 cells assessed as cell killing after 1 hr by MTT assay; format: functional, cell-based; conditions: HCT-116, 1 h
Method in brief: (§2)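 U2OS and HCT116 in DMEM with 10% FBS, 1% L-glutamine, seeded at 40000 cells/ml; 24 h later exposed for 1 h or 24 h, then drug-free medium 1-2 days. MTT 1 h at 37 °C, DMSO solubilisation, absorbance 595 nm. IC50 by linear regression; two independent experiments in triplicate, mean ± SE.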

[5] = Binding affinity to synthetic c-MYC G-quadruplex DNA assessed as increase in thermal stability at 1:1 to 2:1 ligand:DNA ratio in presence of 20 mM KCl buffer by circular dichroism spectroscopic analysis
Method in brief: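 CD melting in 5 mM potassium phosphate, 20 mM KCl, 10 µM folded G4, heated 20-100 °C at 1 °C/min; ligand:DNA ratios 1:1, 2:1 and 4:1 compared; Tm from curve fit.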

[6] = Binding affinity to 5' and 3'-terminal G-tetrads of synthetic c-KIT2 G12T/G21T double mutant parallel G-quadruplex DNA in presence of 20 mM KCl solution by NMR spectroscopic analysis
Method in brief: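 1H NMR titration at 25 °C, 700 MHz, water-suppressed 1D spectra; DNA 0.2-0.5 mM strand in H2O/D2O 9:1. Myc22 in 25 mM KH2PO4, 70 mM KCl, 0.2 mM EDTA, pH 7.0; c-kit2 T12/T21 in 5 mM KH2PO4, 20 mM KCl, 0.2 mM EDTA, pH 6.8. Ligand in DMSO-d6 added stepwise into the tube; imino proton shifts followed.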

[7] = Effect on synthetic c-KIT2 G-quadruplex DNA topology at 4 mol equiv by circular dichroism spectroscopic analysis; method in brief: as §1
[8] = Effect on synthetic telomere 26 G-quadruplex DNA topology at 4 mol equiv by circular dichroism spectroscopic analysis; method in brief: as §1
[9] = Cytotoxicity against human HCT116 cells assessed as cell killing after 24 hrs by MTT assay; format: functional, cell-based; conditions: HCT-116, 24 h; method in brief: as §2
Homo sapiens = species on record: Homo sapiens; assay: Binding affinity to human 5'-FAM/3'-TAMRA labeled telomere 21 G-quadruplex DNA assessed as increase in melting temperature by FRET assay
Method in brief: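 FRET melting screen in 60 mM potassium cacodylate pH 7.4, labelled probe 400 nM annealed at 85 °C for 10 min; ligands at various concentrations up to 20 µM, diluted from 10 mM DMSO stock via 10 mM HCl. Excitation 450-495 nm, emission 515-545 nm, 30-100 °C in 0.5 °C steps with 30 s hold; ΔTm by curve fitting, triplicate.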

[10] = Induction of G-quadruplex formation in synthetic unfolded telomere 23 DNA assessed as increase in molar ellipticity after 10 mins in absence of metal cation by circular dichroism titration method
Method in brief: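 CD titration without metal ions: unfolded oligonucleotide 12-15 µM in 50 mM Tris; ligand added in 0.5 equiv steps, spectrum recorded 10 min after each addition at 20 °C, 230-360 nm, 3 scans averaged.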

ΔTm [1]: 7 °C
Activity [2]: inactive
ΔTm [3]: 9.1 °C
Activity [5]: Active
Activity [6]: Active
Activity [7]: inactive
Activity [8]: inactive
Activity (Homo sapiens): Active
Activity [10]: inactive
SMILES: Br.O=Cc1c(-c2ccccc2)nc2n1ccc1nc(-c3ccccc3)c(/C=N/NC3=NCCN3)n12
IC50 [4]: 4.18 µM
IC50 [9]: 407 nM
